pKi: −log10 of the molar value. Values belong to the compound of their own block, whether it stands above or below them.
How the values were obtained:
[1] = tested on: Rattus norvegicus; test: Antiinflammatory activity in Sprague-Dawley rat assessed as inhibition carrageenan-induced paw edema at 5 mg/kg, ip pretreated for 15 mins followed by carrageenan challenge measured at 1 hr post carrageenan challenge; settings: read-out: INH
[2] = tested on: Rattus norvegicus; test: Antiinflammatory activity in Sprague-Dawley rat assessed as inhibition carrageenan-induced paw edema at 5 mg/kg, ip pretreated for 15 mins followed by carrageenan challenge measured at 4 hrs post carrageenan challenge; assay type: functional
Outline: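 Male Sprague-Dawley rats got an IP pretreatment 15 min before a subplantar carrageenan injection. Paw volume was recorded at 1, 2, 4 and 6 h after carrageenan. Percent inhibition of paw edema was calculated against a vehicle-treated group.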

[3] = tested on: Rattus norvegicus; test: Antiinflammatory activity in Sprague-Dawley rat assessed as inhibition carrageenan-induced paw edema at 5 mg/kg, ip pretreated for 15 mins followed by carrageenan challenge measured at 2 hrs post carrageenan challenge; settings: read-out: INH
[4] = tested on: Rattus norvegicus; test: Antiinflammatory activity in Sprague-Dawley rat assessed as inhibition carrageenan-induced paw edema at 5 mg/kg, ip pretreated for 15 mins followed by carrageenan challenge measured at 6 hrs post carrageenan challenge; assay type: functional
Outline: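 Male Sprague-Dawley rats received peptide IP (30, 10 or 3 mg/kg), or indomethacin IP at 5 mg/kg, 15 min before subplantar carrageenan. Paw volume was followed over time against a vehicle group.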

[5] = tested on: Rattus norvegicus; test: Antiinflammatory activity in Sprague-Dawley rat assessed as inhibition carrageenan-induced paw edema at 5 mg/kg, ip pretreated for 30 mins followed by carrageenan challenge measured up to 8 hrs post carrageenan challenge; assay type: functional
[6] = tested on: Plasma; test: Anti-coagulating activity in human plasma assessed as increase in coagulation time at 14 uM by aPTT assay relative to control; assay type: functional
[7] = target: Coagulation factor XI (Homo sapiens, UniProt P03951); test: Inhibition of factor 11a (unknown origin)
Coagulation factor XI, sequence (P03951 19-387 limits assumed): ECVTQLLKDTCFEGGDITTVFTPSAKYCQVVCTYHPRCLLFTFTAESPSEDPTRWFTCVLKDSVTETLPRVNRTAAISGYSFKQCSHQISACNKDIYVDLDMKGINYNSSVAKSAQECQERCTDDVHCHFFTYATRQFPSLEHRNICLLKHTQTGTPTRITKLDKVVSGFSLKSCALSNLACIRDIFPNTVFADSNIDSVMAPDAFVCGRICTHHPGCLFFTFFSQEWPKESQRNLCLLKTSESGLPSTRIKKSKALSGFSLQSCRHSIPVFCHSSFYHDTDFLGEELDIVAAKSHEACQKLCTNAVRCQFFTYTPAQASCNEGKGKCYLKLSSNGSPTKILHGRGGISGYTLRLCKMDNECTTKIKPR
Coagulation factor XI, sequence (P03951 388-625 limits assumed): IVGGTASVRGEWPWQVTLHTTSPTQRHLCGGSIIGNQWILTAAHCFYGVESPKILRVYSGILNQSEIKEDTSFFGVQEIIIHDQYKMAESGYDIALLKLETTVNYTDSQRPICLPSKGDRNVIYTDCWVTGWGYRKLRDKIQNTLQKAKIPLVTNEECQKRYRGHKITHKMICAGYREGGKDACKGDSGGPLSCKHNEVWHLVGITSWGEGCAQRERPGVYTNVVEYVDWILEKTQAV

Compound: COc1ccc2c(c1)c(CC(=O)O)c(C)n2C(=O)c1ccc(Cl)cc1 [INDOMETHACIN]
- inhibition in vivo at 5 mg/kg [1]: 79%
- inhibition in vivo at 5 mg/kg [2]: 54%
- inhibition in vivo at 5 mg/kg [3]: 56%
- inhibition in vivo at 5 mg/kg [4]: 48%
- inhibition in vivo at 5 mg/kg [5]: 47.2%

- pKi [7]: 6.00
Compound: Cc1cc(Oc2nc(Oc3cccc(C(=N)N)c3)c(F)c(NC(C)CCc3ccccc3)c2F)c(C(=O)O)cc1N(C)C (configuration not stated)
- fold change (FC) [6]: 2

— ChEMBL document CHEMBL4033799, “Stable and Long-Lasting, Novel Bicyclic Peptide Plasma Kallikrein Inhibitors for the Treatment of Diabetic Macular Edema” (J Med Chem, 2018)
